pIC50, pKi: −log10 of the molar value.
tested on: Rattus norvegicus; assay: Hypnotic activity in Sprague-Dawley rat assessed as non-rapid eye movement sleep at 3 mg/kg, po administered during active phase; format: functional
Outline: (§1)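 Male Sprague-Dawley rats (275-300 g) carried implanted telemetric EEG/EMG transmitters and were used 3 weeks after surgery. Oral dosing (2 mL/kg) was given 6 h after lights off (CT18) in a randomized crossover versus vehicle. Recording ran for 5 h in 10 s epochs scored by FFT. n = 8, mean ± SEM; one-way ANOVA with Dunnett's test.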

SMILES | Time
O=C(O)C1CN(C2CC[C@]3(Cc4ccccc4Cc4ccccc43)C2)C1 (some centres undefined) | 118.6 min
O=C(O)C1CCN(C2CC[C@]3(Cc4ccccc4Cc4ccccc43)C2)CC1 (some centres undefined) | 94.2 min

molecular target: T1, Cytochrome P450 1A2 (Homo sapiens, UniProt P05177); assay: Inhibition of human CYP1A2 transfected in bactosome expression system by spectrofluorimetry; format: ADME
T1 sequence (P05177 whole entry): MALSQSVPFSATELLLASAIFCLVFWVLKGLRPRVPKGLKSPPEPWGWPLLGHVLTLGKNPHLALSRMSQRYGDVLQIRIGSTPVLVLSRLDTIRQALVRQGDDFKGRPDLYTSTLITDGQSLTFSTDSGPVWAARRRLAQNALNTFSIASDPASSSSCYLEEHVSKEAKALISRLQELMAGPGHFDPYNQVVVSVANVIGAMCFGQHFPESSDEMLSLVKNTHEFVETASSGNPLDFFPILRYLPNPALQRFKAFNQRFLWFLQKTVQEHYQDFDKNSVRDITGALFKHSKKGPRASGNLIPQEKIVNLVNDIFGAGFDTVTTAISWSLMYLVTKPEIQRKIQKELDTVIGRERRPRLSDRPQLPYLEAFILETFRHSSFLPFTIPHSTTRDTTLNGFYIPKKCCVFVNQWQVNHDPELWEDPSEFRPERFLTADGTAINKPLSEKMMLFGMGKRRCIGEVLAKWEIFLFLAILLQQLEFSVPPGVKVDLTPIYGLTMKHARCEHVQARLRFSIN
Outline: (§2)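 Recombinant human CYP Bactosomes (0.1 mg/mL) in 50 mM phosphate buffer, pH 7.4. Compound at 0.1-10 μM was preincubated with fluorogenic substrate for 10 min at 37 °C, and the reaction was started with an NADPH regenerating system. Metabolite fluorescence was followed for 10 min. Substrates: 1A2 ethoxyresorufin 0.5 μM; 2C9 FCA 50 μM; 2C19 BMC 10 μM; 2D6 MMC 10 μM; 3A4 DEF 1 μM or 7-BQ 25 μM. Run in triplicate.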

SMILES | pIC50
O=C(O)C1CN(C2CC[C@]3(Cc4ccccc4Cc4ccccc43)C2)C1 (some centres undefined) | < 5.00
O=C(O)C1CCN(C2CC[C@]3(Cc4ccccc4Cc4ccccc43)C2)CC1 (some centres undefined) | < 5.00

molecular target: Cytochrome P450 2C19 (Homo sapiens, UniProt P33261); assay: Inhibition of human CYP2C19 transfected in bactosome expression system by spectrofluorimetry; format: ADME; outline: as §2
Sequence (P33261 whole entry): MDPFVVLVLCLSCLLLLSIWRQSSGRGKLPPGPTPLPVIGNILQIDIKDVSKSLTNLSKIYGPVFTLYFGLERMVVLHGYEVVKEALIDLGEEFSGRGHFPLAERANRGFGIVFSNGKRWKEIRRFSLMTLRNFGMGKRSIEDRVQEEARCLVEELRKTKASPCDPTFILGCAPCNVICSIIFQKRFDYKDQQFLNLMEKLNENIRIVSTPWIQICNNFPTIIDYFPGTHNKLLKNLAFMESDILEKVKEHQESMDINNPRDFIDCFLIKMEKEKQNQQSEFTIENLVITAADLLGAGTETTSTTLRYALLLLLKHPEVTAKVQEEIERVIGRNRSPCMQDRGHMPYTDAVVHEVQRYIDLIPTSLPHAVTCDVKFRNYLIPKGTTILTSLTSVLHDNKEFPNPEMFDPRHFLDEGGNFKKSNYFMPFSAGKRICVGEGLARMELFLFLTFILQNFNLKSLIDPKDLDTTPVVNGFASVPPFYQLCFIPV

SMILES | pIC50
O=C(O)C1CN(C2CC[C@]3(Cc4ccccc4Cc4ccccc43)C2)C1 (some centres undefined) | < 5.00
O=C(O)C1CCN(C2CC[C@]3(Cc4ccccc4Cc4ccccc43)C2)CC1 (some centres undefined) | < 5.00

molecular target: Cytochrome P450 2C9 (Homo sapiens, UniProt P11712); assay: Inhibition of human CYP2C9 transfected in bactosome expression system by spectrofluorimetry; format: ADME; outline: as §2
Sequence (P11712 whole entry): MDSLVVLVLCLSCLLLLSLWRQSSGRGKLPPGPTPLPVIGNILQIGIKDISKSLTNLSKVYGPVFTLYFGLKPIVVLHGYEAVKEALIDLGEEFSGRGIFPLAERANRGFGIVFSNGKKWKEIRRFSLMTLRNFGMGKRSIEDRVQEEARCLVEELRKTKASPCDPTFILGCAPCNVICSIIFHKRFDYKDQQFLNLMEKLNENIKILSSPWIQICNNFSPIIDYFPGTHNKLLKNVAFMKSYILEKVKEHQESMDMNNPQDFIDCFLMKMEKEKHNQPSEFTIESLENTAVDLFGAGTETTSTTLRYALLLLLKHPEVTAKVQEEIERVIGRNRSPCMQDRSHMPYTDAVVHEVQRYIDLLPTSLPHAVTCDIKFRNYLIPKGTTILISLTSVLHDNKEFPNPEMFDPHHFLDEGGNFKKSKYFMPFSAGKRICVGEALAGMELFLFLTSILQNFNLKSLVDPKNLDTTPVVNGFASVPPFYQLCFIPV

SMILES | pIC50
O=C(O)C1CN(C2CC[C@]3(Cc4ccccc4Cc4ccccc43)C2)C1 (some centres undefined) | < 5.00
O=C(O)C1CCN(C2CC[C@]3(Cc4ccccc4Cc4ccccc43)C2)CC1 (some centres undefined) | < 5.00

tested on: Rattus norvegicus; assay: Hypnotic activity in Sprague-Dawley rat assessed as rapid eye movement sleep at 10 mg/kg, po administered during active phase; format: functional; outline: as §1

SMILES | Time
O=C(O)C1CN(C2CC[C@]3(Cc4ccccc4Cc4ccccc43)C2)C1 (some centres undefined) | 14.6 min
O=C(O)C1CCN(C2CC[C@]3(Cc4ccccc4Cc4ccccc43)C2)CC1 (some centres undefined) | 12.6 min

tested on: Rattus norvegicus; assay: Hypnotic activity in Sprague-Dawley rat assessed as rapid eye movement sleep at 1 mg/kg, po administered during active phase; format: functional; outline: as §1

SMILES | Time
O=C(O)C1CN(C2CC[C@]3(Cc4ccccc4Cc4ccccc43)C2)C1 (some centres undefined) | 10.7 min
O=C(O)C1CCN(C2CC[C@]3(Cc4ccccc4Cc4ccccc43)C2)CC1 (some centres undefined) | 9.7 min

molecular target: Histamine H1 receptor (Homo sapiens, UniProt P35367); assay: Antagonist activity against human histamine H1 receptor expressed in CHO cells by FLIPR assay; format: functional, cell-based
Sequence (P35367 whole entry): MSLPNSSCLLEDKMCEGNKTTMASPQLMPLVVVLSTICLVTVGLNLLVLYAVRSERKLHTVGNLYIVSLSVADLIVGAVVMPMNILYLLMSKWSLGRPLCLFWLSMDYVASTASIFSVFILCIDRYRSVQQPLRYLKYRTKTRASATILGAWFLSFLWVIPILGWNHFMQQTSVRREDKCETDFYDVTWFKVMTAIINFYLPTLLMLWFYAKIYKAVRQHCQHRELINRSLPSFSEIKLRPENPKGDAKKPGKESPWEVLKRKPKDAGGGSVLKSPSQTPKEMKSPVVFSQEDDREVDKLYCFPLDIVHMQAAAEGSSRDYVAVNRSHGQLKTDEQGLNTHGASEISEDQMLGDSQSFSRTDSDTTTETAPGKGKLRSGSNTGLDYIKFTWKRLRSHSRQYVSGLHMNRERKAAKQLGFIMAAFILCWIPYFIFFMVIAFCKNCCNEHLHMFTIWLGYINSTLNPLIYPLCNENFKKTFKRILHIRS

SMILES | pKi
O=C(O)C1CN(C2CC[C@]3(Cc4ccccc4Cc4ccccc43)C2)C1 (some centres undefined) | 8.20
O=C(O)C1CCN(C2CC[C@]3(Cc4ccccc4Cc4ccccc43)C2)CC1 (some centres undefined) | 7.30

tested on: Rattus norvegicus; assay: Hypnotic activity in Sprague-Dawley rat assessed as non-rapid eye movement latency period at 3 mg/kg, po administered during active phase; format: functional; outline: as §1

SMILES | Time
O=C(O)C1CN(C2CC[C@]3(Cc4ccccc4Cc4ccccc43)C2)C1 (some centres undefined) | 51.6 min
O=C(O)C1CCN(C2CC[C@]3(Cc4ccccc4Cc4ccccc43)C2)CC1 (some centres undefined) | 51.4 min

tested on: Rattus norvegicus; assay: Hypnotic activity in Sprague-Dawley rat assessed as rapid eye movement latency period at 10 mg/kg, po administered during active phase; format: functional; outline: as §1

SMILES | Time
O=C(O)C1CN(C2CC[C@]3(Cc4ccccc4Cc4ccccc43)C2)C1 (some centres undefined) | 64.5 min
O=C(O)C1CCN(C2CC[C@]3(Cc4ccccc4Cc4ccccc43)C2)CC1 (some centres undefined) | 83.8 min

tested on: Rattus norvegicus; assay: Hypnotic activity in Sprague-Dawley rat assessed as total sleep time at 10 mg/kg, po administered during active phase; format: functional; outline: as §1

SMILES | Time
O=C(O)C1CN(C2CC[C@]3(Cc4ccccc4Cc4ccccc43)C2)C1 (some centres undefined) | 145.2 min
O=C(O)C1CCN(C2CC[C@]3(Cc4ccccc4Cc4ccccc43)C2)CC1 (some centres undefined) | 105.2 min

tested on: Rattus norvegicus; assay: Hypnotic activity in Sprague-Dawley rat assessed as total sleep time at 3 mg/kg, po administered during active phase; format: functional; outline: as §1

SMILES | Time
O=C(O)C1CN(C2CC[C@]3(Cc4ccccc4Cc4ccccc43)C2)C1 (some centres undefined) | 134.7 min
O=C(O)C1CCN(C2CC[C@]3(Cc4ccccc4Cc4ccccc43)C2)CC1 (some centres undefined) | 105.2 min

tested on: not listed separately; assay: Fraction unbound in rat brain; format: ADME, tissue-based

SMILES | fraction unbound
O=C(O)C1CN(C2CC[C@]3(Cc4ccccc4Cc4ccccc43)C2)C1 (some centres undefined) | 0.032
O=C(O)C1CCN(C2CC[C@]3(Cc4ccccc4Cc4ccccc43)C2)CC1 (some centres undefined) | 0.031

tested on: Rattus norvegicus; assay: Hypnotic activity in Sprague-Dawley rat assessed as non-rapid eye movement latency period at 10 mg/kg, po administered during active phase; format: functional; outline: as §1

SMILES | Time
O=C(O)C1CN(C2CC[C@]3(Cc4ccccc4Cc4ccccc43)C2)C1 (some centres undefined) | 33.5 min
O=C(O)C1CCN(C2CC[C@]3(Cc4ccccc4Cc4ccccc43)C2)CC1 (some centres undefined) | 34.6 min

molecular target: Cytochrome P450 3A4 (Homo sapiens, UniProt P08684); assay: Inhibition of human CYP3A4 transfected in bactosome expression system by spectrofluorimetry; format: ADME; outline: as §2
Sequence (P08684 whole entry): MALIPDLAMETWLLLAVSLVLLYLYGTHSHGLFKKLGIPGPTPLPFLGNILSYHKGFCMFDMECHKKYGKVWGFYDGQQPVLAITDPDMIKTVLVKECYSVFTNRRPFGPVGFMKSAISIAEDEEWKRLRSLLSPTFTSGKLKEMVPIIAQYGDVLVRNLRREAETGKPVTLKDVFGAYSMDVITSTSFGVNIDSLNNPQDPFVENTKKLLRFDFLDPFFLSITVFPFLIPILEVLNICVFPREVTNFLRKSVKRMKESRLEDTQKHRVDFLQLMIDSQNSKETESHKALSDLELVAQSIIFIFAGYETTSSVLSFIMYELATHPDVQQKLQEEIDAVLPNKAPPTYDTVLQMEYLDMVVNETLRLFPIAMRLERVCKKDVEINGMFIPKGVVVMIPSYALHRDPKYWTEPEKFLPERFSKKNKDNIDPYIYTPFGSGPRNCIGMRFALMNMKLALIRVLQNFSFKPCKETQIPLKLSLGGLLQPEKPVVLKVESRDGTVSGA

SMILES | pIC50
O=C(O)C1CN(C2CC[C@]3(Cc4ccccc4Cc4ccccc43)C2)C1 (some centres undefined) | < 5.00
O=C(O)C1CCN(C2CC[C@]3(Cc4ccccc4Cc4ccccc43)C2)CC1 (some centres undefined) | < 5.00

molecular target: T2, 5-hydroxytryptamine receptor 2C (Homo sapiens, UniProt P28335); assay: Antagonist activity at human 5HT2C receptor expressed in human SH-SY5Y cells by FLIPR assay; format: functional, cell-based
T2 sequence (P28335 whole entry): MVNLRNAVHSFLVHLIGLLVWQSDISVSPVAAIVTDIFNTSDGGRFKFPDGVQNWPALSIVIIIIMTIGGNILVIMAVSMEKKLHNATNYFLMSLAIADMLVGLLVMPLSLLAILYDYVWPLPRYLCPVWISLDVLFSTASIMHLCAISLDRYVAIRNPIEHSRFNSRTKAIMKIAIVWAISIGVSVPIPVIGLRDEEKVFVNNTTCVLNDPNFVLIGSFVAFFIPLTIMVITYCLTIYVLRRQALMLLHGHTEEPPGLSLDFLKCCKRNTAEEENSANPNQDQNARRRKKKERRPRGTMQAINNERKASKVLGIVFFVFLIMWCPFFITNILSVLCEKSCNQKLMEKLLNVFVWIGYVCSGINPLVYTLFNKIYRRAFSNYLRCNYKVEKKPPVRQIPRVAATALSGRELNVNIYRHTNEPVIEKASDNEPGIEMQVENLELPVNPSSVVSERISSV

SMILES | pKi
O=C(O)C1CN(C2CC[C@]3(Cc4ccccc4Cc4ccccc43)C2)C1 (some centres undefined) | 8.20
O=C(O)C1CCN(C2CC[C@]3(Cc4ccccc4Cc4ccccc43)C2)CC1 (some centres undefined) | 7.20

molecular target: Histamine H1 receptor (Rattus norvegicus, UniProt P31390); assay: Displacement of [3H]pyrilamine from histamine H1 receptor in Sprague-Dawley rat cortical membrane by liquid scintillation counting
Outline: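 Cerebral cortex membranes from male Sprague-Dawley rats (200-250 g), 150 μg/well. Incubated with 0.6 nM [3H]pyrilamine in 50 mM HEPES, pH 7.4, for 2 h at room temperature. Filtered on PEI-soaked GF/B and counted by scintillation. Nonspecific binding with 10 μM cetirizine. Ki by Cheng-Prusoff; mean of two experiments in duplicate.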

Histamine H1 receptor (Rattus norvegicus, UniProt P31390), sequence (P31390 whole entry): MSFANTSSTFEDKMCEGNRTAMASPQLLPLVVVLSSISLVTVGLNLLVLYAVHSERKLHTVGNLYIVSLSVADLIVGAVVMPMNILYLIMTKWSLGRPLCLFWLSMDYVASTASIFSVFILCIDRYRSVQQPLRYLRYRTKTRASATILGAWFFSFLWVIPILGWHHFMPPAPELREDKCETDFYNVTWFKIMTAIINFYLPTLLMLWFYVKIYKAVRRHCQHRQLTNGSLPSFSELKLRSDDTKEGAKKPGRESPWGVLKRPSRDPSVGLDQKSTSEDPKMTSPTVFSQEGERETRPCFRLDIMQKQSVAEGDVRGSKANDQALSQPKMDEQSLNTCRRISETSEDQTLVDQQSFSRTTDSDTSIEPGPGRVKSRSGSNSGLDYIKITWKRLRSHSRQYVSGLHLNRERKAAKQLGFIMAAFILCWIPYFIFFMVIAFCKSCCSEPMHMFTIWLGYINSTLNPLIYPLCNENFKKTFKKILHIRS

SMILES | pKi
O=C(O)C1CN(C2CC[C@]3(Cc4ccccc4Cc4ccccc43)C2)C1 (some centres undefined) | 8.25
O=C(O)C1CCN(C2CC[C@]3(Cc4ccccc4Cc4ccccc43)C2)CC1 (some centres undefined) | 8.33

molecular target: 5-hydroxytryptamine receptor 2A (Rattus norvegicus, UniProt P14842); assay: Displacement of [3H]ketanserin from 5HT2A receptor in Sprague-Dawley rat cortical membrane by liquid scintillation counting
Outline: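 Cerebral cortex membranes from male Sprague-Dawley rats (200-250 g), 50 μg/well. Incubated with 1 nM [3H]ketanserin in 50 mM Tris-HCl, 10 mM MgCl2, pH 7.4, for 1 h at 37 °C with shaking. Filtered on PEI-soaked GF/B and counted by scintillation. Nonspecific binding with 10 μM mianserin. Ki by Cheng-Prusoff; mean of two experiments in duplicate.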

5-hydroxytryptamine receptor 2A, sequence (P14842 whole entry): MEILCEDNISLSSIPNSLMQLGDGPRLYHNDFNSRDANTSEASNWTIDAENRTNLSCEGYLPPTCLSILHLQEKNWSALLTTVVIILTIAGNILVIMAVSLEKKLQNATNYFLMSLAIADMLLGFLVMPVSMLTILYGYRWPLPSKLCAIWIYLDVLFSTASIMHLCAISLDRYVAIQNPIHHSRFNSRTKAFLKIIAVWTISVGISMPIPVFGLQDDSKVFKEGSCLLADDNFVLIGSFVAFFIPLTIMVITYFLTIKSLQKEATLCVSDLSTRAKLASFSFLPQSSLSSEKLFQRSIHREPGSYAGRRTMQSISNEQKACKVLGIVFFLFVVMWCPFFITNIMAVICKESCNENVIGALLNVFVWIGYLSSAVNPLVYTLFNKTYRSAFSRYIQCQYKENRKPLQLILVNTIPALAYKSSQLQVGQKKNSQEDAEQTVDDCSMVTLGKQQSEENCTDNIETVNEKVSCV

SMILES | pKi
O=C(O)C1CN(C2CC[C@]3(Cc4ccccc4Cc4ccccc43)C2)C1 (some centres undefined) | 7.48
O=C(O)C1CCN(C2CC[C@]3(Cc4ccccc4Cc4ccccc43)C2)CC1 (some centres undefined) | 7.47

molecular target: 5-hydroxytryptamine receptor 2B (Homo sapiens, UniProt P41595); assay: Antagonist activity at human 5HT2B receptor expressed in human SH-SY5Y cells by FLIPR assay
Sequence (P41595 whole entry): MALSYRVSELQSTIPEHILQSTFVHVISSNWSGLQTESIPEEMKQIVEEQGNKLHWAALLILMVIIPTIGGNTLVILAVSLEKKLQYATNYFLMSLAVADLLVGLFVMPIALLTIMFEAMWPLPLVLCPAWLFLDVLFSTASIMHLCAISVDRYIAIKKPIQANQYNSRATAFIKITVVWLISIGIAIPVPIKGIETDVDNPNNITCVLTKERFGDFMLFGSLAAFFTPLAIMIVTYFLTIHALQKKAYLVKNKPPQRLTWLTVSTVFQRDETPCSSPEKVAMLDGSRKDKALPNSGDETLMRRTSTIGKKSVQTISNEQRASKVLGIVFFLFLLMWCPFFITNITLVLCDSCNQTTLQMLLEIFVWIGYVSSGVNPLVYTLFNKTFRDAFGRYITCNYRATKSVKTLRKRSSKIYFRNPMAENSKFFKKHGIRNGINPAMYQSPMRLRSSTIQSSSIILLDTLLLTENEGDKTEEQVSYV

SMILES | pKi
O=C(O)C1CN(C2CC[C@]3(Cc4ccccc4Cc4ccccc43)C2)C1 (some centres undefined) | 7.10
O=C(O)C1CCN(C2CC[C@]3(Cc4ccccc4Cc4ccccc43)C2)CC1 (some centres undefined) | 6.80

tested on: Rattus norvegicus; assay: Hypnotic activity in Sprague-Dawley rat assessed as total sleep time at 1 mg/kg, po administered during active phase; format: functional; outline: as §1

SMILES | Time
O=C(O)C1CN(C2CC[C@]3(Cc4ccccc4Cc4ccccc43)C2)C1 (some centres undefined) | 98.1 min
O=C(O)C1CCN(C2CC[C@]3(Cc4ccccc4Cc4ccccc43)C2)CC1 (some centres undefined) | 94.4 min

molecular target: Cytochrome P450 2D6 (Homo sapiens, UniProt P10635); assay: Inhibition of human CYP2D6 transfected in bactosome expression system by spectrofluorimetry; format: ADME; outline: as §2
Sequence (P10635 whole entry): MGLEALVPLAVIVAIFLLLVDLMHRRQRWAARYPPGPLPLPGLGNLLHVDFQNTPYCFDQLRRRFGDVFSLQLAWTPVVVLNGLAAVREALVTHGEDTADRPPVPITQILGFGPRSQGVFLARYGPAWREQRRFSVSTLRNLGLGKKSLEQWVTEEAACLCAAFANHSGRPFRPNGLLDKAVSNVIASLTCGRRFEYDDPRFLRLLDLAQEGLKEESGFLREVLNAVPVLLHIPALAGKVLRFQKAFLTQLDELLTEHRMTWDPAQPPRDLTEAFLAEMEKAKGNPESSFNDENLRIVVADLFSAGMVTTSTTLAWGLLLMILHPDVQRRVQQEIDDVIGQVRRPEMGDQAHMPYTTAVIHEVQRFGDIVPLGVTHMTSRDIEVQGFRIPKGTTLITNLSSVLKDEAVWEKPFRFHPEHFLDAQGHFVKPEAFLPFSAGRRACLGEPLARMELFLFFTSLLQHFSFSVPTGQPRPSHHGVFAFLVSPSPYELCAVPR

SMILES | pIC50
O=C(O)C1CN(C2CC[C@]3(Cc4ccccc4Cc4ccccc43)C2)C1 (some centres undefined) | < 5.00
O=C(O)C1CCN(C2CC[C@]3(Cc4ccccc4Cc4ccccc43)C2)CC1 (some centres undefined) | < 5.00

tested on: Rattus norvegicus; assay: Hypnotic activity in Sprague-Dawley rat assessed as rapid eye movement sleep at 3 mg/kg, po administered during active phase; format: functional; outline: as §1

SMILES | Time
O=C(O)C1CN(C2CC[C@]3(Cc4ccccc4Cc4ccccc43)C2)C1 (some centres undefined) | 16.1 min
O=C(O)C1CCN(C2CC[C@]3(Cc4ccccc4Cc4ccccc43)C2)CC1 (some centres undefined) | 11 min

tested on: Rattus norvegicus; assay: Hypnotic activity in Sprague-Dawley rat assessed as rapid eye movement latency period at 1 mg/kg, po administered during active phase; format: functional; outline: as §1

SMILES | Time
O=C(O)C1CN(C2CC[C@]3(Cc4ccccc4Cc4ccccc43)C2)C1 (some centres undefined) | 77.8 min
O=C(O)C1CCN(C2CC[C@]3(Cc4ccccc4Cc4ccccc43)C2)CC1 (some centres undefined) | 83.6 min

Reference: ChEMBL document CHEMBL1275351, “Novel spirotetracyclic zwitterionic dual H(1)/5-HT(2A) receptor antagonists for the treatment of sleep disorders” (J Med Chem, 2010)
